# Data as given in ChEMBL document CHEMBL1127395, “Synthesis and antimicrobial activity of novel 3-[(aminopyrimidiniumyl)thio]methyl cephalosporins” (1994).
# How the values were obtained:
# [1] = system: Klebsiella pneumoniae; experiment: In vitro minimum inhibitory concentration for Klebsiella pneumoniae (ATCC-10031) by agar dilution method; type: functional
# [2] = system: Salmonella typhimurium; experiment: In vitro minimum inhibitory concentration for Salmonella Typhimurium (ATCC-14028) by agar dilution method; type: functional, Salmonella enterica subsp. enterica serovar Typhimurium
# In short: (§1)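 Two-fold serial dilutions of each compound dispersed in Mueller-Hinton agar; plates spot-inoculated with 2 μL of standard test strain at 10^7 CFU/mL, incubated 37 °C for 20 h; MIC read as lowest concentration inhibiting growth.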
# [3] = system: Escherichia coli; experiment: In vitro minimum inhibitory concentration for Escherichia coli (ATCC-10536) by agar dilution method; type: functional; in short: as §1
# [4] = system: Pseudomonas aeruginosa; experiment: In vitro minimum inhibitory concentration for Pseudomonas aeruginosa (ATCC-27853) by agar dilution method; type: functional; in short: as §1
# [5] = system: Proteus vulgaris; experiment: In vitro minimum inhibitory concentration for Proteus vulgaris (ATCC-6059) by agar dilution method; type: functional; in short: as §1
# [6] = system: Citrobacter freundii; experiment: In vitro minimum inhibitory concentration for Citrobacter freundii (ATCC-8090) by agar dilution method; type: functional; in short: as §1
# [7] = system: Pseudomonas aeruginosa; experiment: In vitro minimum inhibitory concentration for Pseudomonas aeruginosa (ATCC 10145) by agar dilution method; type: functional; in short: as §1
# [8] = system: Staphylococcus aureus; experiment: In vitro minimum inhibitory concentration for Staphylococcus aureus (ATCC 6538p) by agar dilution method; type: functional; in short: as §1
# [9] = system: Staphylococcus epidermidis; experiment: In vitro minimum inhibitory concentration for Staphylococcus epidermidis (ATCC-12228) by agar dilution method; type: functional; in short: as §1
# [10] = system: Klebsiella aerogenes; experiment: In vitro minimum inhibitory concentration for Enterobacter aerogenes (ATCC-29751) by agar dilution method; type: functional; in short: as §1
# [11] = system: Serratia marcescens; experiment: In vitro minimum inhibitory concentration for Serratia marcescens (ATCC-27117) by agar dilution method; type: functional; in short: as §1
# [12] = system: Enterobacter cloacae; experiment: In vitro minimum inhibitory concentration for Enterobacter cloacae (ATCC-27508) by agar dilution method; type: functional; in short: as §1
# [13] = Klebsiella pneumoniae, read-out: MIC
# [14] = Salmonella enterica, read-out: MIC
# [15] = Escherichia coli, read-out: MIC
# [16] = Pseudomonas aeruginosa, read-out: MIC
# [17] = Proteus vulgaris, read-out: MIC
# [18] = Citrobacter freundii, read-out: MIC
# [19] = Staphylococcus aureus, ATCC 6538p, read-out: MIC
# [20] = Staphylococcus epidermidis, read-out: MIC
# [21] = Klebsiella aerogenes, read-out: MIC
# [22] = Serratia marcescens, read-out: MIC
# [23] = Enterobacter cloacae, read-out: MIC
Compound,"MIC [1, 13] [mg/L]","MIC [2, 14] [mg/L]","MIC [3, 15] [mg/L]","MIC [4, 16] [mg/L]","MIC [5, 17] [mg/L]","MIC [6, 18] [mg/L]",MIC [7] [mg/L],"MIC [8, 19] [mg/L]","MIC [9, 20] [mg/L]","MIC [10, 21] [mg/L]","MIC [11, 22] [mg/L]","MIC [12, 23] [mg/L]",also measured
CC[n+]1c(N)cc(N)nc1SCC1=C(C(=O)[O-])N2C(=O)C(NC(=O)/C(=N\OC(C)(C)C(=O)O)c3cnc(N)s3)C2SC1 (stereo unspecified),0.06,0.25,0.06,1,0.03,0.13,2,2,1,2,0.13,0.03,
CCCC[n+]1c(N)cc(N)nc1SCC1=C(C(=O)[O-])N2C(=O)C(NC(=O)/C(=N\OC(C)(C)C(=O)O)c3cnc(N)s3)C2SC1 (stereo unspecified),0.06,0.5,0.13,4,0.25,0.13,4,2,1,1,0.5,0.03,
CC(C)(O/N=C(\C(=O)NC1C(=O)N2C(C(=O)[O-])=C(CSc3nc(N)c4c([n+]3N)CCCC4)CSC12)c1cnc(N)s1)C(=O)O (stereo unspecified),0.06,0.13,0.06,2,0.06,0.06,4,4,2,0.5,0.25,0.02,
Cn1cc[n+]2c(SCC3=C(C(=O)[O-])N4C(=O)C(NC(=O)/C(=N\OC(C)(C)C(=O)O)c5cnc(N)s5)C4SC3)nc(N3CCOCC3)cc12 (stereo unspecified),0.25,0.5,0.25,4,0.25,0.5,8,8,2,8,0.5,0.06,
C[n+]1c(N)cc(N)nc1SCC1=C(C(=O)[O-])N2C(=O)C(NC(=O)/C(=N\OC(C)(C)C(=O)O)c3cnc(N)s3)C2SC1 (stereo in doubt; 23),,,,,,,,,,,,,MIC [1]: 0.06 mg/L; MIC [2]: 0.25 mg/L; MIC [3]: 0.06 mg/L; MIC [4]: 2 mg/L; MIC [5]: 0.06 mg/L; MIC [6]: 0.13 mg/L; MIC [8]: 4 mg/L; MIC [9]: 2 mg/L; MIC [10]: 2 mg/L; MIC [11]: 0.13 mg/L; MIC [12]: 0.06 mg/L
CC(C)(O/N=C(\C(=O)N[C@@H]1C(=O)N2C(C(=O)[O-])=C(C[n+]3ccccc3)CS[C@H]12)c1csc(N)n1)C(=O)O [CEFTAZIDIME],,0.25,0.06,1,0.06,0.13,2,8,4,4,0.13,0.03,

# Further molecules by falling MIC [1, 13], results first:
"MIC [1, 13] [mg/L]","MIC [2, 14] [mg/L]","MIC [3, 15] [mg/L]","MIC [4, 16] [mg/L]","MIC [5, 17] [mg/L]","MIC [6, 18] [mg/L]",MIC [7] [mg/L],"MIC [8, 19] [mg/L]","MIC [9, 20] [mg/L]","MIC [10, 21] [mg/L]","MIC [11, 22] [mg/L]","MIC [12, 23] [mg/L]",Compound,also measured
2,8,4,32,0.25,8,32,> 128,> 128,32,4,1,CC(C)(O/N=C(\C(=O)NC1C(=O)N2C(C(=O)O)=C(CSc3nc(O)cc(O)n3)CSC12)c1cnc(N)s1)C(=O)O (stereo unspecified),
0.13,2,0.5,2,0.25,2,8,4,2,2,2,0.13,Cc1ccc(-[n+]2c(N)cc(N)nc2SCC2=C(C(=O)[O-])N3C(=O)C(NC(=O)/C(=N\OC(C)(C)C(=O)O)c4cnc(N)s4)C3SC2)c(C)c1 (stereo unspecified),
0.13,0.5,0.25,1,0.13,0.25,2,4,2,2,0.5,0.06,CC(C)(O/N=C(\C(=O)NC1C(=O)N2C(C(=O)[O-])=C(CSc3nc(N)cc(N)[n+]3-c3ccc(O)cc3)CSC12)c1cnc(N)s1)C(=O)O (stereo unspecified),
